TDP2 absorb: blocks human TDP2 phosphodiesterase activity. O95551. recombinant TDP2, T5PNP hydrolysis, p-nitrophenol absorbance 415 nm. inhibition, % at 12.8 µM. 370,000 compounds, 0.34% hits. AID 720702;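 active = inhibition above the mean of all tested compounds plus 3 SD, set per campaign, cut at about 25% in these data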;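 also: 0% = DMSO with enzyme and 100% = buffer with substrate but no TDP2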
Target sequence (O95551 whole entry, looked up): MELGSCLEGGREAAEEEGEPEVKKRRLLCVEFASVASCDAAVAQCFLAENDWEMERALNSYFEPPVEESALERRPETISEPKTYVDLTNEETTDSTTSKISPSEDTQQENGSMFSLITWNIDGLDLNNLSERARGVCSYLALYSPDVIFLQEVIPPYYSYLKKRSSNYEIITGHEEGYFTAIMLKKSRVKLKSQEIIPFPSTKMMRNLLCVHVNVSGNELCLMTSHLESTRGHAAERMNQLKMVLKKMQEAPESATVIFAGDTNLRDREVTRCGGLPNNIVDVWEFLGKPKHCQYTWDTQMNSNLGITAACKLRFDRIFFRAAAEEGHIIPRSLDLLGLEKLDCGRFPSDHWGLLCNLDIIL
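Material: recombinant human TDP2; quantity: TDP2 enzyme at 120 nM final; medium: Tris-HCl pH 7.5 with MgCl2; compound: single concentration, 12.8 µM nominal, with 1% DMSO; incubation: 2 h enzyme incubation at 37 °C; signal: epi absorbance; measure: percent inhibition; benchmarks: high control without enzyme, low control DMSO plus TDP2; repeats: singlicate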
LEDGF integ inh: blocks HIV-1 LEDGF/p75-dependent DNA integration; TR-FRET IN-LEDGF/p75 DNA integration, Eu/Cy5; inhibition, % at 3.7 µM; 370,000 compounds, 0.64% hits;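 active = inhibition above the screen-wide mean plus 3 SD, cut at about 13% in these data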;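 also: signal is the Cy5 over europium emission ratio at 671 and 618 nm; 0% = plate median of compound wells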
UHRF1 binding: human UHRF1 methylated DNA binding inhibitors; inhibition, % at 4.4 µM; UHRF1 binding to methylated oligo, TR-FRET; 370,000 compounds, 0.75% hits; Q96T88;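 also: UHRF1 SRA domain binding a hemimethylated CpG hairpin DNA probe; 0% = median of test compound wells and 100% = reference inhibitor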
MBD2 inh: blocks human MBD2 binding to methylated DNA; 370,000 compounds, 0.31% hits; TR-FRET, MBD2 binding to methylated oligonucleotide; AID 686964; inhibition, % at 4.4 µM; in the data active = inhibition above about 13%
Tn7 DDE FP: disrupts Tn7 cyclic peptide binding to fibrin D-Dimer-E complex | 370,000 compounds, 0.13% hits | AID 720508 | FP displacement of FITC-Tn7 peptide from fibrin DD(E); 0% = median of compound wells per plate | inhibition, % at 8.3 µM | P02675;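 active = inhibition above the mean of compounds falling within the control limits plus 3 SD of them, cut at about 14% in these data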;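 also: 0% = plate median of compound wells and 100% = 10 µM Aha-Tn7 peptide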
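Assay system: Human fibrin DD(E) protein | Medium: Tris buffer with calcium and detergent, pH 7.8 | Reagent: 0.1 µM fluorescent Tn7 | Compound dosing: Single point at 8.3 µM | Times: 10 min preincubation, 3 h with tracer, room temperature | Detection: Fluorescence polarization of the labelled Tn7 tracer | Controls: Aha-Tn7 high control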
Tn6 DDE FP: disrupts Tn6 cyclic peptide binding to fibrin D-Dimer-E complex. P02675. Fibrin DD(E) TRITC-Tn6 fluorescence polarization displacement. inhibition, % at 8.3 µM. 370,000 compounds, 0.21% hits;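 active = inhibition above a per-campaign cutoff: mean of compounds within control limits plus 3 SD, cut at about 15% in these data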;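 also: 0% = median of all compound wells on the plate and 100% = blocking peptide control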
UHRF1 ctr MBD2: counter-screen for MBD2 inhibitors: human UHRF1 methylated DNA binding inhibitors; shares compounds with MBD2 inh; UHRF1 binding to methylated oligonucleotide, TR-FRET; inhibition, % at 4.4 µM; 1,000 compounds, 25% hits; AID 720530;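 also: UHRF1 SRA domain binding a labeled hemimethylated CpG hairpin DNA; 0% = vehicle only and 100% = reference inhibitor with vehicle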
MBD2 confirm: MBD2-DBD methyl-DNA binding inhibition, TR-FRET confirmation | shares compounds with MBD2 inh | TR-FRET MBD2-DBD binding to methylated oligonucleotide | inhibition, % at 4.4 µM | 1,000 compounds, 26% hits; in the data active = inhibition above about 14%
An asterisk follows results filed as active; · = not tested or not shown. Shown are actives, neighbours in structure and some others; about 1.9% of the full set was active somewhere. Rule as the data show it, unless noted: active = inhibition above about 21%; inactive = the rest.

SMILES | TDP2 absorb | LEDGF integ inh | UHRF1 binding | MBD2 inh | Tn7 DDE FP | Tn6 DDE FP | UHRF1 ctr MBD2 | MBD2 confirm
COc1ccc2c(=O)c3c(=O)n(-c4ccccc4)c(-c4ccc(C)cc4)nc3oc2c1 | 11 | -1 | 11 | 19* | -1 | 2 | 18 | 68*
COc1ccc(C(=O)N2CCC[C@H]2C(=O)N2CCC[C@@H]2C(=O)NCc2ccccc2)cc1F | 1 | 1 | -3 | -2 | -5 | 0 | · | ·
Cc1ccc(OCC(=O)c2c(N)n(C)c(=O)n(C)c2=O)c([N+](=O)[O-])n1 | -4 | 12 | 23* | 19* | 3 | 2 | 35* | 17*
Cc1ccc2nc(C(C)(C)C)c(Cc3ccccc3C(F)(F)F)n2c1 | -4 | 0 | 21* | 15* | 6 | -5 | 8 | 7
CCCCc1nc(Cl)c(C#N)c2c1CCC2 | -14 | 4 | 1 | 3 | -7 | 1 | · | ·
O=C(NCc1ccccn1)c1c(-c2ccccc2)sc2ccccc12 | -5 | -3 | 22* | 16* | 1 | -2 | 10 | 7
COc1ccc(NC(=O)COC(=O)CCc2ccc(S(=O)(=O)N3CCOCC3)cc2)cc1OC | 2 | 3 | 0 | 2 | 6 | 2 | · | ·
COc1ccc(C(=O)NNC(=S)NC(=O)c2ccc(OC)cc2)cc1 | 0 | 1 | -4 | -1 | 2 | 1 | · | ·
CC(=O)Nc1c2c(nn1-c1ccc(C)cc1)CS(=O)(=O)C2 | 8 | -3 | 1 | 70* | -3 | -3 | 3 | 1
CS(=O)(=O)c1ccc(C2=C(c3ccccc3)C(=O)OC2)cc1 | 0 | 3 | 34* | 33* | 4 | 0 | 46* | 45*
CC(=O)Nc1sc2c(c1-c1nc3ccccc3s1)CCCN(C(C)C)C2 | -1 | 3 | 28* | 50* | 5 | -5 | 35* | 55*
CC(C)(Oc1ccc(F)cc1)C(=O)OCC(=O)c1ccc(S(C)(=O)=O)cc1 | -7 | 2 | -1 | 36* | 0 | -2 | 6 | 2
CC(C)(C)C(=O)NC1CCN(S(=O)(=O)c2ccccc2F)CC1 | 10 | 4 | -1 | 15* | 3 | 3 | 7 | 3
O=Cc1ccc(N2CCN(S(=O)(=O)c3ccc4c(c3)CC(=O)N4)CC2)cc1 | 0 | 24* | 8 | 15* | -1 | -14 | 9 | 2
COC(=O)N1C[C@H](OCCCOCc2ccccc2)[C@H]2C[C@@H]1c1ccccc1O2 | -4 | 0 | 1 | 1 | 5 | -3 | · | ·
COC(=O)[C@H](CC(C)C)N(Cc1cn(Cc2ccc(C)cc2)nn1)S(=O)(=O)c1ccccc1Br | 2 | 2 | 19 | 18* | -7 | 1 | 6 | 8
CCOc1ccc(/C=N/NC(=O)c2ccc(CSc3nc4ccccc4[nH]3)cc2)cc1 | -3 | -1 | -3 | -8 | 7 | -4 | · | ·
Cc1cc(C)n(CCNC(=O)[C@@H](Cc2ccccc2)NC(=O)[C@H]2O[C@@H](n3ccc(=O)[nH]c3=O)[C@H](O)[C@@H]2O)n1 | 4 | 1 | 0 | 2 | -3 | -7 | · | ·
CC(C)c1c(C(=O)N/N=C/c2cccc(OCc3ccc(F)cc3)c2)nnn1-c1nonc1N | -9 | -2 | -1 | -5 | 1 | 5 | · | ·
CC1(C)CC(=O)C2=C(C1)OC(N)=C(C#N)[C@@H]2c1ccccc1[N+](=O)[O-] | 6 | 1 | -2 | 18* | 11 | -7 | 4 | 2
Cc1noc(C)c1Cn1nc(C(=O)O)c2ccccc2c1=O | -10 | 7 | 1 | 32* | -3 | -7 | 3 | 1
COc1cc2cc(CCCOC(=O)c3ccc(C(F)(F)F)cc3)oc(=O)c2cc1OC | -4 | 2 | 2 | 20* | -3 | 0 | 2 | 8
C[C@H](CO)N1C[C@H](C)[C@@H](CN(C)C(=O)Nc2ccccc2)OCc2cn(nn2)CCCC1=O | -3 | -1 | 12 | 0 | 6 | -8 | · | ·
CC(=O)Nc1sc2c(c1-c1nc3ccccc3s1)CN(C(C)C)CC2 | -5 | 2 | 3 | 36* | -4 | 0 | 24* | 57*
CN1CCCCC(NC(=O)c2cccc([N+](=O)[O-])c2)C1=O (centres undefined) | 3 | -1 | 0 | 1 | -3 | 5 | · | ·
SMILES | TDP2 absorb | LEDGF integ inh | UHRF1 binding | MBD2 inh | Tn7 DDE FP | Tn6 DDE FP | UHRF1 ctr MBD2 | MBD2 confirm
Nc1cc(-c2cccc([N+](=O)[O-])c2)[nH]n1 | 3 | 3 | -2 | 1 | -2 | 3 | · | ·
C#CCOCCOCCOCCNc1nc(N2CCN(C(=O)[C@H](CCCCN)n3cc([C@@H](N)C(C)CC)nn3)CC2)nc(N2CCN(C(=O)[C@H](CCCCN)n3cc([C@@H](N)C(C)CC)nn3)CC2)n1 (some centres undefined) | -1 | 2 | 16 | 16* | -1 | -5 | 6 | 3
O=C(COC(=O)Cc1cccc(C(F)(F)F)c1)NCc1ccco1 | -4 | 11 | 35* | 17* | -1 | -1 | 21* | 6
CN(C)CCNC(=O)c1cccc2nc3cccc(F)c3nc12 | 2 | -3 | 23* | 35* | 2 | 4 | 35* | 37*
COC(=O)C1=C(C)N(Cc2ccccc2C(F)(F)F)C(=NCc2ccc3c(c2)OCO3)NC1c1ccc(C(F)(F)F)cc1 (centres undefined) | 4 | -2 | -2 | -2 | 1 | 7 | · | ·
CC(=O)OCCNc1cc(N2CCN(C)CC2)c2noc3c2c1C(=O)c1ccccc1-3 | -1 | -6 | 36* | 20* | 2 | 10 | 25* | 11
Cc1ccc(N(CN2CCCC2=O)C(=O)c2ccccc2)cc1 | 11 | -1 | -4 | 17* | -9 | 0 | 8 | 5
CCOC(=O)C1=C(COC(=O)c2cccnc2Cl)NC(=O)NC1C (centres undefined) | 0 | 6 | -2 | 19* | -2 | 2 | 2 | 3
CC(C)(C)CC(=O)NC(=S)Nc1ccccc1C(F)(F)F | -7 | 1 | 23* | 16* | 1 | 9 | 11 | 4
Cc1cc(NC(=O)C2CCN(S(=O)(=O)c3cnc[nH]3)CC2)ccc1Br | 0 | 1 | 21 | 14* | -2 | -3 | 4 | 2

Assay outcomes deposited in PubChem by The Scripps Research Institute Molecular Screening Center.
